SENP8 block-1: SENP8 protease inhibitors, primary screen, biochemical, luminescence | AID 2540, 2010 | Sentrin-specific protease 8 (Homo sapiens), Q96LD8 | purified SENP8, Z-RLRGG-aminoluciferin cleavage | inhibition, % at 10 µM | 330,000 tested, 1.2% active; in the data active = inhibition above about 50%
SENP8 block-2: human SENP8 protease inhibitors, primary screen, biochemical, fluorescence, Nedd8 protein substrate, uHTS. recombinant SENP8. inhibition, % at 20 µM. Sentrin-specific protease 8 (Homo sapiens), Q96LD8. 360,000 tested, 0.64% active; in the data active = inhibition mostly above about 40%, no sharp cut-off; inactive = mostly below about 27%
SENP6 block: SENP6 protease inhibitors, primary screen, biochemical, luminescence, uHTS. Sentrin-specific protease 6 (Homo sapiens), Q9GZR1. Recombinant SENP6 catalytic domain, aminoluciferin luminescence. inhibition, % at 10 µM. 330,000 tested, 1.8% active;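 active = inhibition above about 50% at the single tested dose, limit read from the data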;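 also: plate controls were DMSO wells with enzyme for no effect and DMSO wells lacking enzyme for full effect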
SENP7 inh: SENP7 protease inhibitors, primary screen, biochemical, luminescence, uHTS; AID 434973, 2010; recombinant SENP7, Z-RLRGG-aminoluciferin luminescence, 40 min; Sentrin-specific protease 7 (Homo sapiens), Q9BQF6; inhibition, % at 5 µM; 330,000 tested, 1.5% active;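 active = inhibition above about 50% at the single test dose, limit read from the data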;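 also: plate controls were DMSO with enzyme for no effect and no enzyme buffer wells for full effect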
Target sequence (Q9BQF6 706-1050 limits assumed): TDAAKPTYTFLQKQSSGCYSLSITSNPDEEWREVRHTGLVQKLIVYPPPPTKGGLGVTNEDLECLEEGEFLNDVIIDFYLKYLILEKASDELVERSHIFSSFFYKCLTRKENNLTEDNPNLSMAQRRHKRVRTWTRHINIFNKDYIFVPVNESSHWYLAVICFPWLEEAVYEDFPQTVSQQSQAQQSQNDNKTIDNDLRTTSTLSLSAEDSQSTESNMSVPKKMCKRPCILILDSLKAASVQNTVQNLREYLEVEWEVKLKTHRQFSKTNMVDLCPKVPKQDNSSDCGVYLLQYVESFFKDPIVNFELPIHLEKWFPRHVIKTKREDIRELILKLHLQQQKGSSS
UBC13 inh: UBC13 polyubiquitin chain formation inhibitors, primary screen, biochemical, TR-FRET, uHTS | Ubiquitin-conjugating enzyme E2 N (Homo sapiens), P61088 | inhibition, % at 20 µM | 330,000 tested, 0.47% active | AID 485273, 2010; in the data active = inhibition above about 45%, passing the limit was not always enough; inconclusive = no clear call, values can overlap the other calls
Target sequence (P61088 whole entry, looked up): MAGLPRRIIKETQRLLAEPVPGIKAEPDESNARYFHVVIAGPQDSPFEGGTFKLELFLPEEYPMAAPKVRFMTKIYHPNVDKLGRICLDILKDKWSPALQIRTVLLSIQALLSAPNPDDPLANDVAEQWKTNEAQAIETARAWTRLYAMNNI
Apaf-1 inh: inhibitors of human Apaf-1 apoptosome, primary screen, biochemical, DEVD-Rh110 fluorescence, uHTS; Apoptotic protease-activating factor 1 (Homo sapiens), O14727; reconstituted apoptosome caspase-3 activity; inhibition, % at 20 µM; 330,000 tested, 0.71% active; AID 489030, 2010; active = inhibition of at least 40% at 20 µM;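 also: plate controls were DMSO wells for no effect and DEVD-CHO caspase inhibitor wells for full effect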
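Material: cell-free apoptosome with Apaf-1, procaspase-3 and caspase-9; Buffer or medium: Hepes pH 7.5 with detergent and BSA; Reagent: cytochrome c trigger plus (Z-DEVD)2-Rh110 caspase-3 substrate; Times: compound with Apaf-1, dATP, procaspase-3 30 min, then 50 min reaction, room temperature; Technique: Rh110 fluorescence intensity.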
Apaf-1 inh conf2: Apaf-1 inhibitors, single-dose retest, confirmation, biochemical, fluorescence, DEVD-Rh110, 20 µM; shares compounds with Apaf-1 inh; reconstituted apoptosome, caspase-3 DEVD-Rh110 fluorescence; inhibition, % at 20 µM; 1,800 tested, 25% active; AID 504614, 2011;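 active = mean inhibition of at least 40% at 20 µM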;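 also: plate controls were DMSO wells for no effect and DEVD-CHO caspase inhibitor control wells for full effect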
Rh110 quench: Rh110 fluorescence interference by putative Apaf-1 inhibitors, confirmation, artefact control for Apaf-1 inhibitor project, biochemical, 20 µM; 1,800 tested, under 10 active; quenched caspase reaction; activation (fluorescence interference), % at 20 µM; shares compounds with Apaf-1 inh;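 active = signal rise of 40% or more at 20 µM, treated as a fluorescence artifact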
Fluor interf inh: fluorescence interference of Apaf-1 inhibitor hits, dose response, artefact control for Apaf-1 inhibitor project. fluorescence interference counterscreen, Apaf-1 assay format. 460 tested, under 10 active. IC50, µM. shares compounds with Apaf-1 inh; call rule not given here
* marks the source's active call; other numbers are inactive results; u = inconclusive; x = no result given. Sampled rows, rich in hits. Any-hit rate of the full collection: about 3%.

SMILES	SENP8 block-1	SENP8 block-2	SENP6 block	SENP7 inh	UBC13 inh	Apaf-1 inh	Apaf-1 inh conf2	Rh110 quench	others
Cc1c(C(=O)Nc2ccc(Nc3ccccc3)cc2)cccc1[N+](=O)[O-]	0	20	8	0	4	-2	x	x
C[C@@H]1[C@H]2[C@@H]3CC[C@@H](C3)[C@H]2CN[C@H]1c1cn(Cc2ccccc2)c2ccccc12	x	8	x	3	x	62*	15	13
CCOc1ccc(NC(=O)[C@@H](NC(=O)OCc2ccccc2)[C@@H](C)CC)cc1	5	7	4	5	-3	4	x	x
Cc1cccc(OCC(O)Cn2c(=N)n(Cc3ccccc3)c3ccccc32)c1 (centres undefined)	-10	27	-20	-7	36	58*	11	11
CC(C)(C)c1ccc(OCCOc2ccc(C(C)(C)C)cc2NC=O)c(NC=O)c1	-6	22	-14	-2	-4	41*	35	6
Cc1ccc(S(=O)(=O)Nc2ccc(Nc3nccn4c(-c5ccc6ccccc6c5)cnc34)cc2)cc1	x	-203	x	x	x	x	x	x
Cc1ccc(-c2ccc(/C=N/N=C3/NC(=O)C(CC(=O)O)S3)o2)c([N+](=O)[O-])c1 (centres undefined)	4	33	30	7	-47	74*	28	9
Cc1[nH]n(-c2ccccc2)c(=O)c1/C=N/Nc1nncc(-c2ccccc2)n1	2	-16	-11	5	-37	81*	89*	10	Fluor interf inh=>100
O=C(NCc1ccco1)c1[nH]c(C(F)(F)F)nc1-c1ccccc1	x	25	x	x	x	x	x	x
CCN(CC)C(=O)C1CCCN(C(=O)Nc2ccc3nsnc3c2)C1 (centres undefined)	2	-420	1	4	18	71*	12	5
CCOC(=O)c1c(NC(=O)c2cccs2)sc(C)c1CC	3	-334	0	2	12	51*	13	9
O=[N+]([O-])c1ccccc1-c1ccc(C(=S)N2CCCC2)o1	16	-4	44	12	-46	47*	40	2	Fluor interf inh=>100
COc1ccc(S(=O)(=O)/N=C2\C=C(Nc3ccc(O)cc3)C(=O)c3ccccc32)cc1	95*	90*	93*	87*	-262	96*	98*	5	Fluor interf inh=>100
O=C(COc1ccc2c(c1)OCO2)Nc1cccc(F)c1	29	4	45	32	6	11	x	x
CCCc1cnc(Nc2nc(C(N)Cc3ccc(C(F)(F)F)cc3)cs2)nc1 (centres undefined)	x	11	x	x	x	x	x	x
COc1ccccc1-n1c(C)nc2cc(C(=O)NCC3CCCO3)ccc21 (centres undefined)	0	10	-11	10	-7	-5	x	x
CC1=C(C(=O)N(C(C)C)C(C)C)CC(CC(=O)NCc2cccc3ccccc23)C(=O)N1Cc1ccc(C(C)(C)C)cc1 (centres undefined)	x	25	x	x	x	x	x	x
Cc1cc(C)c(C#N)c(SCC(=O)Nc2nonc2N)n1	-8	-307	-35	9	5	64*	12	14
Cn1c2c(c(=O)n(C)c1=O)CS(=O)c1ccccc1N2 (centres undefined)	x	-22	x	x	x	x	x	x
Cc1ccc(NC(=O)C2(C)CCN2Cc2cccc3c2OCO3)cc1O (centres undefined)	x	32	x	x	x	x	x	x
O=C(N/N=C\c1ccc(-c2ccccc2[N+](=O)[O-])o1)C1COc2ccccc2O1 (centres undefined)	18	17	34	13	-32	79*	8	-3
O=C(O)c1ccc2c3c(ncnc13)-c1ccccc1C2=O	16	x	24	16	-46	44*	23	5
O=C(O)CC(NC(=O)c1sc2ccccc2c1Cl)c1ccc(OC2CCCC2)cc1 (centres undefined)	8	10	3	10	-14	44*	11	1
CCc1nc2c(OCc3cccc(OC)c3)cccn2c1N(C)C(=O)c1ccc(OC)cc1	x	7	x	x	x	x	x	x
CN1CCN(c2ccc(NC(=O)c3ccc(-c4ccc(Br)cc4)o3)cc2)CC1	0	1	-10	3	44	45*	42*	-2	Fluor interf inh=>100
SMILES	SENP8 block-1	SENP8 block-2	SENP6 block	SENP7 inh	UBC13 inh	Apaf-1 inh	Apaf-1 inh conf2	Rh110 quench	others
O=C(NC(c1ccc(-c2ccccc2)cc1)c1cnccn1)C1CCN(Cc2ccc3c(c2)OCO3)CC1 (centres undefined)	x	15	x	x	x	x	x	x
CC1=NN(c2ccccc2)C(=O)/C1=C/c1cccs1	-1	16	9	19	-19	90*	12	3
Cc1[nH]n(-c2ccccc2)c(=O)c1N=Nc1ccccc1	-12	26	-2	-7	-25	7	x	x
O=C(Nc1nccs1)C1CC=CCC1 (centres undefined)	-12	0	-19	-1	-6	3	x	x
C=C(C)Cc1c(C)c(C#N)c2[nH]c3ccccc3n2c1=O	15	-302	45	29	-14	62*	45*	5	Fluor interf inh=>100
COc1cccc(NC(=O)CN(C)CC(=O)Nc2ccc3c(c2)OCO3)c1	-9	6	-5	5	-2	-5	x	x
COc1cc(OC)c(C(=O)O/N=C(\N)c2ccccc2)cc1OC	5	-16	-27	2	-7	5	x	x
CCCN(CC(=O)Nc1ccccc1C)C(=O)C1CCN(c2ncnc3sc(C)c(C)c23)CC1	-6	6	5	13	16	49*	29	2
C=CCn1c(SCC(=O)N2CCC(C)CC2)nc2c([nH]c3ccccc32)c1=O	x	-9	x	x	x	x	x	x
Cc1ccc(C)c(-c2nc3ccc(N)cc3[nH]2)c1	-6	-270	11	1	11	11	x	x
CC1(C(=O)NS(=O)(=O)c2ccc(Cl)cc2)CCN1C(=O)CCc1cccs1 (centres undefined)	x	10	x	x	x	x	x	x

Bioassay records (PubChem BioAssay)
